Only some compounds are listed: those with a hit (about 6.5% of all), similar ones and a draw of the others.
Candida biofilm: kills Candida albicans biofilms. inhibition, % at 6 µM. 0.14% of 85,000 active. C. albicans biofilm + clotrimazole, Alamar Blue;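 active = inhibition above 20%; inactive = inhibition below 20%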;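 note: preformed 24 hr biofilms exposed to compound for 48 hr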
tolC growth inh: blocks growth of E. coli BW25113 tolC mutant | growth inhibition, % at 10 µM (by protocol) | OD615 | 2.2% of 65,000 active | AID 573;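 active = growth inhibition at or above a cutoff equal to the mean over every tested compound plus 3 SD, cut at about 60% in these data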;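 note: growth measured after 20 h incubation at 37 °C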
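Assay system: tolC-deleted E. coli BW25113. Medium: kanamycin-containing LB broth (50 µg/mL). Dosing: 10 µM final, single dose. Timing: bacterial growth with compound for 20 h at 37 °C. Detection: A615 absorbance measurement. Read-out basis: growth inhibition in percent.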
PostGolgi ctrl: inhibits growth of the yeast control strain. efflux-deficient yeast background strain, growth absorbance A615, 16 h. inhibition, % at 10 µM. 5% of 98,000 active. AID 738
PostGolgi yeast: growth inhibition of a yeast mutant, post-Golgi transport screen; inhibition, % at 10 µM; post-Golgi transport phenotypic cell assay; 0.9% of 98,000 active; AID 739;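 note: yeast cells grown in 1536-well plates; yeast grown about 18 h at 30C before absorbance read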
Pyk2 oligo antag: blocks oligomerization of human Pyk2 in cells | Q14289 | Q293 cells, Pyk2 FERM NanoBiT luminescence; hits give low values | z-score (the deposit names both 25 µM and 10 µM) | 0.83% of 99,000 active | AID 1347419;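 active = Z-score of -3 or lower, scaled per plate to the spread of control and sample wells; inactive = z-score above -3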;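 note: negative z-score means lost luminescence so less FERM oligomerization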
Target sequence (Q14289 whole entry, looked up): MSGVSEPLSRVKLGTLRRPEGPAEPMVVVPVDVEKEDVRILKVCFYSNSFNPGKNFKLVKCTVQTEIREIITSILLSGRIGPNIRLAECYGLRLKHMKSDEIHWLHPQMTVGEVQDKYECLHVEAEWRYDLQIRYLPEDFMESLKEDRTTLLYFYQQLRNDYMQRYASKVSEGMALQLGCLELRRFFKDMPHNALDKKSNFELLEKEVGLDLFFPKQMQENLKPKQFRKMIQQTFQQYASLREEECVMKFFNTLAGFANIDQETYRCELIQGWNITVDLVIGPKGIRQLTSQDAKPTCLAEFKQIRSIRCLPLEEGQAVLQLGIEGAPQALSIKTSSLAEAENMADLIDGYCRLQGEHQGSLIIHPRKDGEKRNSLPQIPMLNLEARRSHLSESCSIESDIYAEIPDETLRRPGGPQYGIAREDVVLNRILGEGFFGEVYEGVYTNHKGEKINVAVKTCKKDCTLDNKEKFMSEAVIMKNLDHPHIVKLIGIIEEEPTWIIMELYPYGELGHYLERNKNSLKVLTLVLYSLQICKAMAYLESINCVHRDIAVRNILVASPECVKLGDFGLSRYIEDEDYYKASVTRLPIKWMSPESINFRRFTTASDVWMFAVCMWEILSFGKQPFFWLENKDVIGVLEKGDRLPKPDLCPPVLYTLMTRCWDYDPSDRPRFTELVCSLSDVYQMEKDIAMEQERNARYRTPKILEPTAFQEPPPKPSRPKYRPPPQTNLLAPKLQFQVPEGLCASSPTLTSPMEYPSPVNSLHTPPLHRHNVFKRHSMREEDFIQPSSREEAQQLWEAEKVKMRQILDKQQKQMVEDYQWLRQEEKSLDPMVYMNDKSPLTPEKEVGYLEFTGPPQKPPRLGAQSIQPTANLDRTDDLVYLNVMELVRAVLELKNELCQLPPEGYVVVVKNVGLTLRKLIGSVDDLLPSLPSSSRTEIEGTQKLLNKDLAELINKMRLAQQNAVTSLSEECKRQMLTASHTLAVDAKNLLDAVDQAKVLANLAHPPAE
E coli WT exp: E. coli BW25113 growth inhibition, expanded screen | OD600 absorbance | growth inhibition, % at 100 µM | 0.15% of 98,000 active | AID 710;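 active = growth inhibition above about 50% at one test dose, limit read from the data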;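 note: growth measured after 20 h incubation at 37 °C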
Of the large screens only hits and unclear results are named; the others gave an inactive call. Cut-off read from the data, not from the text of the source, unless noted: active = inhibition above about 30%; inactive = the rest.

Cc1ccc(CCN2CC(C(=O)NCCCN3CCCCCC3)CC2=O)cc1 (stereo not drawn)	none
Brc1ccc(C2=CC(c3cccs3)n3ncnc3N2)cc1 (stereo not drawn)	Pyk2 oligo antag -3.5 (no result: tolC growth inh)
CC1=C(C(=O)OC(C)C)C(c2ccccn2)n2ncnc2N1 (stereo not drawn)	PostGolgi ctrl 33 (no result: Pyk2 oligo antag)
CCn1c(C(=O)N2CCCC(C(=O)O)C2)cc2sccc21 (stereo not drawn)	none (no result: PostGolgi ctrl, PostGolgi yeast, E coli WT exp)
C=CCSc1nnc(-c2sc(-c3ccccc3)nc2C)n1C	none (no result: Candida biofilm, tolC growth inh)
Cc1nn(-c2ccccc2)c2sc(C(=O)OCN3C(=O)c4ccccc4C3=O)cc12	none (no result: PostGolgi ctrl, PostGolgi yeast, Pyk2 oligo antag, E coli WT exp)
CC(C)Cn1c(=O)c(C(=O)Nc2ccccc2S(N)(=O)=O)c(O)c2ccccc21	tolC growth inh 100, PostGolgi ctrl 30 (no result: Candida biofilm)
CCC(C)n1c(=O)c(C(=O)Nc2ccccc2S(N)(=O)=O)c(O)c2ccccc21 (stereo not drawn)	tolC growth inh 83, PostGolgi ctrl 30
O=C(Cc1cnn(-c2ccccc2)c1)c1ccc(O)c(O)c1O	none (no result: tolC growth inh)
O=C(NC1CCN(C(=O)Nc2cccc(F)c2)CC1)C1CCCCC1	none
CC1CCN(CC(O)COC2CCC(C(C)(C)C)CC2)CC1 (stereo not drawn)	PostGolgi ctrl 98, PostGolgi yeast 97
Oc1cccc(Nc2nc(NCC3CCCO3)c3ccccc3n2)c1 (stereo not drawn)	tolC growth inh 94
Cc1cc2n(n1)C(c1sccc1C)Nc1ccccc1-2 (stereo not drawn)	none
Cn1c(=O)c2c(nc(CN3CCc4ccccc4C3)n2Cc2cccc(Cl)c2)n(C)c1=O	PostGolgi ctrl 33 (no result: Pyk2 oligo antag)
CCC(c1nnc(SCC(=O)Nc2nnc(-c3ccccc3)o2)o1)N(C)C (stereo not drawn)	none (no result: Candida biofilm)
Cc1ccc(C2CC(=O)NC(SCC(=O)Nc3nccs3)=C2C#N)cc1 (stereo not drawn)	none (no result: Candida biofilm, tolC growth inh)
O=c1cc2c(nn1Cc1cccc(Cl)c1)-c1ccccc1CC2	PostGolgi ctrl 76 (no result: tolC growth inh)
COc1ccc(C)cc1NC(=O)CN1CCN(c2ccc(F)cc2)CC1	none
COc1ccc(NC(=O)c2ccccc2O)c(OC)c1	none (no result: tolC growth inh)
CNC(=S)Nc1ccc(Nc2ccccc2)cc1	none (no result: tolC growth inh)
CCOc1ccc(CN2CCNC(=O)C2CC(=O)OC)cc1 (stereo not drawn)	none (no result: Pyk2 oligo antag)
N#Cc1cn(-c2ccccc2)nc1-c1cc2ccccc2oc1=O	PostGolgi yeast 36
COc1ccc(S(=O)(=O)NC2CCCCC2)c(C)c1C	none
O=C(CN1C(=O)C2C3C=CC(C3)C2C1=O)N1CC=C(c2ccccc2)CC1 (stereo not drawn)	PostGolgi ctrl 31
O=C(Nc1cccc(C(F)(F)F)c1)c1ccc(Cn2cc(Br)cn2)o1	PostGolgi ctrl 38 (no result: tolC growth inh)
O=C(Nc1cccc(F)c1)N1CC=C(c2ccc(Cl)cc2)CC1	PostGolgi ctrl 41 (no result: tolC growth inh)
CCOC(=O)Cc1csc(NC(=O)c2cccs2)n1	none
O=C(CN1CCCN(S(=O)(=O)c2ccc(Br)s2)CC1)Nc1ccc(Cl)cc1	PostGolgi ctrl 65 (no result: tolC growth inh)
O=C1C(Cl)=C(NCC2CCCO2)C(=O)N1C1CCCCC1 (stereo not drawn)	PostGolgi ctrl 41
CC1CCN(c2nc3c(c(=O)n(C)c(=O)n3C)n2CCSc2nc3ccccc3s2)CC1	PostGolgi ctrl 36
CCOC(=O)C(NS(=O)(=O)c1ccc(Br)cc1)C(C)C (stereo not drawn)	none (no result: Candida biofilm)
O=C(C1CC1)N1CCc2cc(S(=O)(=O)NCCC3=CCCCC3)ccc21	tolC growth inh 74, PostGolgi ctrl 36
COc1ccc(C2OC34CCCCC3C(C#N)(C#N)C2(C#N)C(=N)O4)cc1 (stereo not drawn)	none (no result: tolC growth inh)
CCOc1cc(-c2c(C#N)c(=O)[nH]c3c2c(C)nn3-c2ccc(F)cc2)ccc1O	tolC growth inh 97
C=CCSc1nnc2c(n1)OC(c1c(C)[nH]n(-c3ccccc3)c1=O)Nc1ccccc1-2 (stereo not drawn)	PostGolgi ctrl 40 (no result: Candida biofilm, tolC growth inh)
COc1ccccc1-c1nnc(SCC(=O)Nc2nc(-c3ccccc3)cs2)n1C	Pyk2 oligo antag -3.2
O=S(=O)(Nc1ccc(O)c(Sc2nc3ccccc3s2)c1)c1ccc(Cl)cc1	PostGolgi yeast 37 (no result: Candida biofilm, tolC growth inh)
CCCC(=O)N(c1ccc(OCC)cc1)C1C=CS(=O)(=O)C1 (stereo not drawn)	none
COC(=O)CSc1nnnn1-c1cccc2ccccc12	none
O=C(CCCSc1nnnn1-c1cccc2ccccc12)c1ccc(F)cc1	PostGolgi ctrl 32 (no result: Candida biofilm, tolC growth inh)
CCOC(=O)CNC(=O)CN1CCCN(S(=O)(=O)c2ccc(Br)s2)CC1	none
CC(=O)/C(C#N)=C1\NC(=O)C(Cc2ccc(C)c(C)c2)S1 (stereo not drawn)	none (no result: tolC growth inh)
CCOc1nc(-c2ccncc2)nc2ccccc12	PostGolgi ctrl 35
O=C(NCc1ccccn1)c1ccc(Cn2cc(Br)cn2)o1	none
CCC(C)c1ccc(OCCN2CCCC2)cc1 (stereo not drawn)	PostGolgi ctrl 36 (no result: tolC growth inh)
O=C(NCc1ccco1)C1(c2ccc(Br)cc2)CCCC1	none (no result: tolC growth inh)
COc1cc(OC)cc(-c2nnc(SCC(=O)N3CCCC3)o2)c1	PostGolgi ctrl 35
CN(C)S(=O)(=O)Oc1cccc(C(=O)Nc2ccc(Cl)c(Cl)c2)c1	PostGolgi ctrl 36 (no result: Candida biofilm, tolC growth inh)
c1cncc(-c2nc(N3CCCCCC3)c3ccccc3n2)c1	tolC growth inh 95, PostGolgi ctrl 66
COc1ccc(NC(=O)c2c(OC)cccc2OC)c(OC)c1	Pyk2 oligo antag -4.4
C=CCNC(=O)C1=NOC(CNC(=O)c2c(-c3ccccc3Cl)noc2C)C1 (stereo not drawn)	none (no result: Candida biofilm, tolC growth inh)
C=CCn1c(NC(=O)c2ccccc2)c(C#N)c2nc3ccccc3nc21	tolC growth inh 89 (no result: PostGolgi ctrl, PostGolgi yeast, Pyk2 oligo antag, E coli WT exp)
Cc1ccc2[nH]c(=O)c(C(c3nnnn3C(C)(C)C)N(Cc3ccco3)CC3CCCO3)cc2c1 (stereo not drawn)	none
Cc1nnsc1C(=O)NNS(=O)(=O)c1ccccc1	PostGolgi ctrl 38 (no result: tolC growth inh)
Cc1cccc2cc(CN(Cc3cccs3)C3(c4nnnn4C4CCCC4)CCCC3)c(=O)[nH]c12	none
O=S(=O)(c1ccc(Br)s1)N1CCN(c2ccccn2)CC1	PostGolgi ctrl 51
Cc1ccc(NC(=O)CC2S/C(=N/c3nccs3)N(C)C2=O)c(C)c1 (stereo not drawn)	PostGolgi ctrl 32 (no result: tolC growth inh)
Cn1c(=O)c2c(nc(N3CCCCC3)n2CCSc2nc3ccccc3s2)n(C)c1=O	none
C=CCSC1=C(C#N)C(c2cccc(OC)c2)CC(=O)N1 (stereo not drawn)	none
CCCn1c(=O)c(C(=O)Nc2ccccc2C(=O)OCC)c(O)c2ccccc21	none
CCCc1nc(NCc2ccccn2)c2nnn(Cc3ccccc3F)c2n1	PostGolgi ctrl 100 (no result: tolC growth inh)
Cc1ccc(-c2nn(-c3cc(Cl)ccc3[N+](=O)[O-])c(=O)c3ccccc23)cc1	PostGolgi ctrl 37 (no result: Candida biofilm, tolC growth inh)
Cc1nnc(SCCn2c(N3CC(C)CC(C)C3)nc3c2c(=O)[nH]c(=O)n3C)s1 (stereo not drawn)	none

Compound activity deposited in PubChem by several laboratories.
